Data reported in ChEMBL document CHEMBL1155568, “Biological characterization of fusapyrone and deoxyfusapyrone, two bioactive secondary metabolites of Fusarium semitectum” (J Nat Prod, 2000).
Calls of active or inactive are those of the source. The rule behind the calls is not given here.

How the values were obtained:
Ascochyta rabiei = assay: Antifungal activity against Ascochyta rabiei ITEM 466 at 5 ug/disk by paper disk method; assay type: functional, organism-based
Summary of the method: (§1)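 Agar diffusion: a 0.7% water-agar overlay carrying 10^4 conidia/mL (or yeast cells) is poured on PDA. 6-mm cellulose disks loaded with methanolic compound at 5 or 15 µg/disk are air-dried and applied, with nystatin as comparator. Plates incubated 24-72 h at 25 °C; inhibition halo diameter read from three disks. Agar under each disk is subcultured on PDA to score fungicidal/fungistatic effect. Experiment run twice and averaged.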

Cryptococcus neoformans [1] = assay: Antifungal activity against Cryptococcus neoformans at 50 ug/disk paper disk method; assay type: functional, organism-based
Nakaseomyces glabratus [2] = assay: Antifungal activity against Candida glabrata at 50 ug/disk by paper disk method; assay type: functional, organism-based
Alternaria alternata [3] = assay: Antifungal activity against Alternaria alternata ITEM 511 at 15 ug/disk by paper disk method; assay type: functional; conditions: read-out: IZ; summary of the method: as §1
Alternaria alternata [4] = assay: Antifungal activity against Alternaria alternata ITEM 750 at 15 ug/disk by paper disk method; assay type: functional; conditions: read-out: IZ; summary of the method: as §1
Alternaria citri = assay: Antifungal activity against Alternaria citri ITEM 466 at 15 ug/disk by paper disk method; assay type: functional; conditions: read-out: IZ
Summary of the method: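 Agar overlay diffusion: 0.7% water-agar with 10^4 conidia/mL of test fungus poured over PDA; 6-mm cellulose disks impregnated with methanolic compound solution, air-dried. Incubated 25 °C for 24-72 h by fungus; growth-inhibition halo diameter from three replicate disks. Agar under disks then subcultured on PDA to score fungicidal/fungistatic classes. Repeated twice, averaged.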

Aspergillus flavus [5] = assay: Antifungal activity against Aspergillus flavus ITEM 9 at 15 ug/disk by paper disk method; assay type: functional; conditions: read-out: IZ; summary of the method: as §1
Aspergillus parasiticus = assay: Antifungal activity against Aspergillus parasiticus ITEM 11 at 15 ug/disk by paper disk method; assay type: functional; conditions: read-out: IZ; summary of the method: as §1
[6] = tested on: Cladosporium cladosporioides; assay: Antifungal activity against Cladosporium cladosporioides ITEM 2079 at 15 ug/disk by paper disk method; assay type: functional; conditions: read-out: IZ; summary of the method: as §1
Cladosporium cucumerinum = assay: Antifungal activity against Cladosporium cucumerinum ITEM 2095 at 15 ug/disk by paper disk method; assay type: functional; conditions: read-out: IZ; summary of the method: as §1
Fusarium verticillioides = assay: Antifungal activity against Fusarium moniliforme ITEM 1497 at 15 ug/disk by paper disk method; assay type: functional; conditions: read-out: IZ; summary of the method: as §1
Fusarium oxysporum = assay: Antifungal activity against Fusarium oxysporum ITEM 1462 at 15 ug/disk by paper disk method; assay type: functional; conditions: read-out: IZ; summary of the method: as §1
[7] = tested on: Fusarium oxysporum f. sp. lycopersici; assay: Antifungal activity against Fusarium oxysporum f. sp. lycopersici ITEM 1462 at 15 ug/disk by paper disk method; assay type: functional; conditions: read-out: IZ; summary of the method: as §1
Fusarium incarnatum = assay: Antifungal activity against Fusarium semitectum ITEM 393 at 15 ug/disk by paper disk method; assay type: functional; conditions: read-out: IZ; summary of the method: as §1
Kluyveromyces marxianus [8] = assay: Antifungal activity against Kluyveromyces fragilis ITEM 1657 at 15 ug/disk by paper disk method; assay type: functional; conditions: read-out: IZ
Summary of the method: (§2)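 Agar overlay disk diffusion on plant-derived filamentous fungi and yeasts: 0.7% water-agar seeded with 10^4 conidia/mL or a yeast cell suspension, poured over PDA. 6-mm cellulose disks were loaded from methanolic solutions and air-dried, with nystatin as comparator. Plates ran 24-72 h at 25 °C; inhibition halo was measured over three disks. Agar beneath disks was subcultured on PDA to separate fungicidal from fungistatic, scored in four classes; run twice, averaged.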

Wickerhamomyces anomalus = assay: Antifungal activity against Pichia anomala ITEM 1625 at 15 ug/disk by paper disk method; assay type: functional; conditions: Hansenula anomala; read-out: IZ; summary of the method: as §2
Starmera dryadoides = assay: Antifungal activity against Pichia dryadoides ITEM 1663 at 15 ug/disk by paper disk method; assay type: functional; conditions: Liangdongia dryadoides; read-out: IZ; summary of the method: as §2
Saccharomyces cerevisiae = assay: Antifungal activity against Saccharomyces cerevisiae ITEM 1633 at 15 ug/disk by paper disk method; assay type: functional; conditions: read-out: IZ; summary of the method: as §2
Kluyveromyces marxianus [9] = assay: Antifungal activity against Candida kefyr Y0601 after 24 hrs by broth micromethod assay; assay type: functional
Summary of the method: (§3)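 Broth microdilution in YNB with 0.5% glucose, phosphate buffer pH 7, using ten 2-fold dilutions (50-0.097 µg/mL). Inoculum from 24-48 h Sabouraud agar cultures, final 5 × 10^2 cells for C. albicans and C. kefyr, 5 × 10^3 cells/conidia for C. glabrata, Cryptococcus neoformans and Aspergillus. Incubated at 35 °C up to 72 h, read every 24 h. MIC is the complete absence of growth versus medium controls.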

Candida albicans [10] = assay: Antifungal activity against Candida albicans Y01009 after 24 hrs by broth micromethod assay; assay type: functional; summary of the method: as §3
Candida albicans [11] = assay: Antifungal activity against Candida albicans 1 after 24 hrs by broth micromethod assay; assay type: functional; summary of the method: as §3
Candida albicans [12] = assay: Antifungal activity against Candida albicans 2 after 24 hrs by broth micromethod assay; assay type: functional; summary of the method: as §3
Nakaseomyces glabratus [13] = assay: Antifungal activity against Candida glabrata 12 after 24 hrs by broth micromethod assay; assay type: functional; summary of the method: as §3
Cryptococcus neoformans [14] = assay: Antifungal activity against Cryptococcus neoformans 13 after 24 hrs by broth micromethod assay; assay type: functional; summary of the method: as §3
Cryptococcus neoformans [15] = assay: Antifungal activity against Cryptococcus neoformans 13 after 48 hrs by broth micromethod assay; assay type: functional; summary of the method: as §3
Cryptococcus neoformans [16] = assay: Antifungal activity against Cryptococcus neoformans 14 after 48 hrs by broth micromethod assay; assay type: functional; summary of the method: as §3
Cryptococcus neoformans [17] = assay: Antifungal activity against Cryptococcus neoformans 14 after 72 hrs by broth micromethod assay; assay type: functional; summary of the method: as §3
Aspergillus fumigatus = assay: Antifungal activity against Aspergillus fumigatus 1 after 24 hrs by broth micromethod assay; assay type: functional; summary of the method: as §3
Aspergillus niger = assay: Antifungal activity against Aspergillus niger 2 after 24 hrs by broth micromethod assay; assay type: functional; summary of the method: as §3
Aspergillus flavus [18] = assay: Antifungal activity against Aspergillus flavus 3 after 24 hrs by broth micromethod assay; assay type: functional; summary of the method: as §3
Aspergillus flavus [19] = assay: Antifungal activity against Aspergillus flavus 3 after 72 hrs by broth micromethod assay; assay type: functional; summary of the method: as §3
Cicer arietinum [20] = assay: Phytotoxicity against chickpea cells at 10^-5 M; assay type: organism-based; conditions: 10 µM
Summary of the method: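 Cells came from 2-week-old chickpea leaves by enzyme digestion, washed in holding buffer at pH 5.55, and mixed 1:1 with compound (final 10^-5 to 10^-3 M in 1% MeOH). They were held 3 h at 25 °C in the dark, then stained with fluorescein diacetate. Viability was scored on 30 cells by fluorescence microscopy. Fusaric acid served as positive control; repeated twice.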

Cicer arietinum [21] = assay: Phytotoxicity in chickpea leaf assessed as necrosis in the leaf at 10^-3 M by leaf puncture assay; assay type: organism-based; conditions: in vivo, 1000 µM
Summary of the method: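 Tomato and chickpea leaves were punctured and treated with toxin dissolved in MeOH and diluted with water (final 4% MeOH), tested from 10^-2 to 10^-7 M. Chlorosis and necrosis were recorded visually as spot symptoms.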

Solanum lycopersicum [22] = assay: Phytotoxicity in tomato stem assessed as chlorosis in the leaf at 10^-3 M by tomato cutting assay; assay type: organism-based; conditions: in vivo, 1000 µM
Summary of the method: (§4)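 Young greenhouse tomato plants were cut, and the stems were immersed in toxin solutions (MeOH stock diluted with water; 10^-3 to 10^-6 M). They were held 24 h at 22 °C under a 12-h photoperiod, then moved to distilled water for 48 h more, and symptoms were scored visually.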

Solanum lycopersicum [23] = assay: Phytotoxicity in tomato leaf assessed as chlorosis in the leaf at 10^-4 M by tomato cutting assay; assay type: organism-based; conditions: in vivo, 100 µM; summary of the method: as §4
Solanum lycopersicum [24] = assay: Stimulation of root elongation in tomato at 10^-4 M; assay type: functional, organism-based
Summary of the method: (§5)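 Tomato seeds were surface-sterilized in 4% NaClO for 10 min and pregerminated 3 days in the dark. They were then placed 10 per dish on filter paper wetted with 2 mL of compound in 1% MeOH (10^-4 or 10^-5 M) and held 4 days at 25 °C under a 12-h photoperiod. Shoot and rootlet lengths were measured against control; done in triplicate, repeated once.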

Solanum lycopersicum [25] = assay: Stimulation of root elongation in tomato at 10^-5 M; assay type: functional, organism-based; summary of the method: as §5

| SMILES | Activity (Ascochyta rabiei) | Activity (Cryptococcus neoformans [1]) | Activity (Nakaseomyces glabratus [2]) | zone of inhibition at 15 µg/disc (Alternaria alternata [3]) [mm] | zone of inhibition at 15 µg/disc (Alternaria alternata [4]) [mm] | zone of inhibition at 15 µg/disc (Alternaria citri) [mm] | zone of inhibition at 15 µg/disc (Aspergillus flavus [5]) [mm] | zone of inhibition at 15 µg/disc (Aspergillus parasiticus) [mm] | zone of inhibition at 15 µg/disc [6] [mm] | zone of inhibition at 15 µg/disc (Cladosporium cucumerinum) [mm] | zone of inhibition at 15 µg/disc (Fusarium verticillioides) [mm] | zone of inhibition at 15 µg/disc (Fusarium oxysporum) [mm] | zone of inhibition at 15 µg/disc [7] [mm] | zone of inhibition at 15 µg/disc (Fusarium incarnatum) [mm] | zone of inhibition at 15 µg/disc (Kluyveromyces marxianus [8]) [mm] | zone of inhibition at 15 µg/disc (Wickerhamomyces anomalus) [mm] | zone of inhibition at 15 µg/disc (Starmera dryadoides) [mm] | zone of inhibition at 15 µg/disc (Saccharomyces cerevisiae) [mm] | Activity (Kluyveromyces marxianus [9]) [µg/mL] | Activity (Candida albicans [10]) [µg/mL] | other results |
| --- | --- | --- | --- | --- | --- | --- | --- | --- | --- | --- | --- | --- | --- | --- | --- | --- | --- | --- | --- | --- | --- |
| CCCCCCC(C)C/C(C)=C\C(C)/C=C(C)/C=C/C(O)C(C)(C)c1cc(O)c([C@@H]2O[C@@H](CO)C[C@@H](O)[C@@H]2O)c(=O)o1 (some centres undefined) [DEXOYFUSAPYRONE] | Active | Active | inactive | 11 | 10.5 | 9.2 | 12.4 | 12.7 | 16.2 | 13.5 | 0 | 0 | 4 | 8 | 0 | 0 | 0 | 0 | >50 | >50 | Activity (Candida albicans [11]): >50 µg/mL; Activity (Candida albicans [12]): >50 µg/mL; Activity (Nakaseomyces glabratus [13]): >50 µg/mL; Activity (Cryptococcus neoformans [14]): 6.25 µg/mL; Activity (Cryptococcus neoformans [15]): 6.25 µg/mL; Activity (Cryptococcus neoformans [16]): 3.12 µg/mL; Activity (Cryptococcus neoformans [17]): 3.12 µg/mL; Activity (Aspergillus fumigatus): 3.12 µg/mL; Activity (Aspergillus niger): 1.56 µg/mL; Activity (Aspergillus flavus [18]): 1.56 µg/mL; Activity (Aspergillus flavus [19]): 1.56 µg/mL; Activity (Cicer arietinum [20]): Active; Activity (Cicer arietinum [21]): Active; Activity (Solanum lycopersicum [22]): Not Active; Activity (Solanum lycopersicum [23]): Active; Activity (Solanum lycopersicum [24]): Active; Activity (Solanum lycopersicum [25]): Active |
| CCCCCCC(C)C/C(C)=C\C(/C=C(C)/C=C/C(O)C(C)(C)c1cc(O)c([C@@H]2O[C@@H](CO)C[C@@H](O)[C@@H]2O)c(=O)o1)CO (some centres undefined) [FUSAPYRONE] | Active | Active | inactive | 18 | 18.7 | 18 | 27.3 | 27.5 | 28.7 | 33.3 | 20.1 | 28.3 | 30 | 28.7 | 0 | 0 | 0 | 0 | 0.78 | >50 | Activity (Candida albicans [11]): >50 µg/mL; Activity (Candida albicans [12]): >50 µg/mL; Activity (Nakaseomyces glabratus [13]): >50 µg/mL; Activity (Cryptococcus neoformans [14]): 6.25 µg/mL; Activity (Cryptococcus neoformans [15]): 6.25 µg/mL; Activity (Cryptococcus neoformans [16]): 3.12 µg/mL; Activity (Cryptococcus neoformans [17]): 3.12 µg/mL; Activity (Aspergillus fumigatus): 1.56 µg/mL; Activity (Aspergillus niger): 1.56 µg/mL; Activity (Aspergillus flavus [18]): 1.56 µg/mL; Activity (Aspergillus flavus [19]): 1.56 µg/mL; Activity (Cicer arietinum [20]): Active; Activity (Cicer arietinum [21]): Active; Activity (Solanum lycopersicum [22]): Not Active; Activity (Solanum lycopersicum [23]): Active; Activity (Solanum lycopersicum [24]): Active; Activity (Solanum lycopersicum [25]): Active |
